Experimental findings from ChEMBL document CHEMBL1124793, “Comparative reactivity of 1-carba-1-dethiacephalosporins with cephalosporins” (J Med Chem, 1990) are described below.

Molecules are shown by their SMILES. In brackets after ≈: the same amount, converted by molar mass.

The subject of the first data set is Escherichia coli. Briefly: In vitro inhibitory activity against Escherichia coli EC14. The format is functional. Summed up:
(§1)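 Agar dilution: compounds were diluted in 0.1 M phosphate buffer, pH 7.0, and mixed at 50 °C into Mueller–Hinton agar with 1% Bacto-Supplement C. Fresh overnight cultures were diluted to about 1 × 10^4 cells/μL and spotted at 1 μL. Plates were incubated overnight at 35 °C in ambient air. MIC (μg/mL) was the lowest concentration preventing visible growth.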
Consider `COC(=O)C1=C(C(=O)O)N2C(=O)[C@@H](NC(=O)Cc3cccs3)[C@H]2SC1`, for which the MIC is 2 µg/mL (≈ 5.23 µM).

In turn, `CO/N=C(\C(=O)N[C@@H]1C(=O)N2C(C(=O)O)=CCC[C@H]12)c1csc(N)n1` gave an MIC of 0.008 µg/mL (≈ 0.0219 µM).

In turn, `CO/N=C(\C(=O)N[C@@H]1C(=O)N2C(C(=O)[O-])=C(C[n+]3ccccc3)CS[C@H]12)c1csc(N)n1` gave an MIC of 0.03 µg/mL (≈ 0.0632 µM).

The compound `N[C@@H](C(=O)N[C@@H]1C(=O)N2C(C(=O)O)=C(Cl)CS[C@H]12)c1ccccc1` [CEFACLOR ANHYDROUS] showed an MIC of 0.25 µg/mL (≈ 0.68 µM).

With `COCC1=C(C(=O)O)N2C(=O)[C@@H](NC(=O)COc3ccccc3)[C@H]2SC1`, the MIC came out at 128 µg/mL (≈ 338 µM).

The next data set has as its system Pseudomonas aeruginosa. The data set is described as follows: In vitro inhibitory activity against Pseudomonas aeruginosa X258. Format: functional. The method in brief: as §1
Compound `CO/N=C(\C(=O)N[C@@H]1C(=O)N2C(C(=O)O)=CCC[C@H]12)c1csc(N)n1` registered an MIC of 32 µg/mL (≈ 87.6 µM).

In turn, `CO/N=C(\C(=O)N[C@@H]1C(=O)N2C(C(=O)[O-])=C(C[n+]3ccccc3)CS[C@H]12)c1csc(N)n1` yielded an MIC of 2 µg/mL (≈ 4.21 µM).

In turn, `N[C@@H](C(=O)N[C@@H]1C(=O)N2C(C(=O)O)=C(Cl)CS[C@H]12)c1ccccc1` [CEFACLOR ANHYDROUS] had an MIC of 128 µg/mL (≈ 348 µM).

Compound `COCC1=C(C(=O)O)N2C(=O)[C@@H](NC(=O)COc3ccccc3)[C@H]2SC1` displayed an MIC of 128 µg/mL (≈ 338 µM).

A further data set relates to Pseudomonas aeruginosa. Briefly: In vitro in vitro inhibitory activity against Pseudomonas aeruginosa X258. The format is functional. The method in brief:
as §1
Take `COC(=O)C1=C(C(=O)O)N2C(=O)[C@@H](NC(=O)Cc3cccs3)[C@H]2SC1`: the MIC stood at 128 µg/mL (≈ 335 µM).

Test system in another data set: not listed separately
The data set is described as follows: Half-life is evaluated. The format is ADME. The method in brief: (§2)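 Parent β-lactam loss followed by HPLC, starting at 3.9 × 10^-4–1 × 10^-3 M, at 35 °C and μ = 0.5. pH was held at 10 by a pH-stat adding NaOH. Pseudo-first-order rate constants were derived, with half-lives from these rates. Some runs were done at pH 11, and the constant was taken as 1/10 of the observed value, assuming proportionality to [OH].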
Compound `COC(=O)C1=C(C(=O)O)N2C(=O)[C@@H](NC(=O)Cc3cccs3)[C@H]2SC1` had a half-life of 6.66 min.

Compound `CO/N=C(\C(=O)N[C@@H]1C(=O)N2C(C(=O)O)=CCC[C@H]12)c1csc(N)n1` gave a half-life of 7380 min.

`CO/N=C(\C(=O)N[C@@H]1C(=O)N2C(C(=O)[O-])=C(C[n+]3ccccc3)CS[C@H]12)c1csc(N)n1` showed a half-life of 22.5 min.

On to `N[C@@H](C(=O)N[C@@H]1C(=O)N2C(C(=O)O)=C(Cl)CS[C@H]12)c1ccccc1` [CEFACLOR ANHYDROUS], for which the half-life was 44 min.

Compound `COCC1=C(C(=O)O)N2C(=O)[C@@H](NC(=O)COc3ccccc3)[C@H]2SC1` showed a half-life of 113 min. Compared with the last compound, the half-life is about 2.6-fold higher.

Test system in a further data set: not listed separately
The data set is described as follows: Pseudo-first-order rate constant at pH 10 and 35 degrees Centigrade. The format is ADME. The method in brief: as §2
As for `COC(=O)C1=C(C(=O)O)N2C(=O)[C@@H](NC(=O)Cc3cccs3)[C@H]2SC1`, the K was 6.27 h⁻¹.

Regarding `CO/N=C(\C(=O)N[C@@H]1C(=O)N2C(C(=O)O)=CCC[C@H]12)c1csc(N)n1`, the K was 0.00565 h⁻¹.

Compound `CO/N=C(\C(=O)N[C@@H]1C(=O)N2C(C(=O)[O-])=C(C[n+]3ccccc3)CS[C@H]12)c1csc(N)n1` yielded a K of 1.85 h⁻¹.

`N[C@@H](C(=O)N[C@@H]1C(=O)N2C(C(=O)O)=C(Cl)CS[C@H]12)c1ccccc1` [CEFACLOR ANHYDROUS]: the K was determined as 0.944 h⁻¹.

For `COCC1=C(C(=O)O)N2C(=O)[C@@H](NC(=O)COc3ccccc3)[C@H]2SC1`, the K amounted to 0.368 h⁻¹.

A further data set has as its system Streptococcus pyogenes. Briefly: In vitro inhibitory activity against Streptococcus pyogenes Park. Format: functional. Summed up:
as §1
Take `COC(=O)C1=C(C(=O)O)N2C(=O)[C@@H](NC(=O)Cc3cccs3)[C@H]2SC1`: the MIC stood at 0.03 µg/mL (≈ 0.0784 µM).

The compound `CO/N=C(\C(=O)N[C@@H]1C(=O)N2C(C(=O)O)=CCC[C@H]12)c1csc(N)n1` had an MIC of 0.015 µg/mL (≈ 0.0411 µM).

`CO/N=C(\C(=O)N[C@@H]1C(=O)N2C(C(=O)[O-])=C(C[n+]3ccccc3)CS[C@H]12)c1csc(N)n1` showed an MIC of 0.03 µg/mL (≈ 0.0632 µM).

`N[C@@H](C(=O)N[C@@H]1C(=O)N2C(C(=O)O)=C(Cl)CS[C@H]12)c1ccccc1` [CEFACLOR ANHYDROUS] had an MIC of 0.5 µg/mL (≈ 1.36 µM).

Consider `COCC1=C(C(=O)O)N2C(=O)[C@@H](NC(=O)COc3ccccc3)[C@H]2SC1`, for which the MIC is 0.12 µg/mL (≈ 0.317 µM).

The next data set has as its system Enterobacter cloacae. The data set is described as follows: In vitro inhibitory activity against Enterobacter cloacae EB5. Format: functional. Summed up: as §1
Take `COC(=O)C1=C(C(=O)O)N2C(=O)[C@@H](NC(=O)Cc3cccs3)[C@H]2SC1`: the MIC was determined as 128 µg/mL (≈ 335 µM).

Take `CO/N=C(\C(=O)N[C@@H]1C(=O)N2C(C(=O)O)=CCC[C@H]12)c1csc(N)n1`: the MIC is 0.06 µg/mL (≈ 0.164 µM).

As for `CO/N=C(\C(=O)N[C@@H]1C(=O)N2C(C(=O)[O-])=C(C[n+]3ccccc3)CS[C@H]12)c1csc(N)n1`, the MIC was 0.06 µg/mL (≈ 0.126 µM).

For `N[C@@H](C(=O)N[C@@H]1C(=O)N2C(C(=O)O)=C(Cl)CS[C@H]12)c1ccccc1` [CEFACLOR ANHYDROUS], the MIC amounted to 32 µg/mL (≈ 87 µM).

Turning to `COCC1=C(C(=O)O)N2C(=O)[C@@H](NC(=O)COc3ccccc3)[C@H]2SC1`, the MIC was found to be 128 µg/mL (≈ 338 µM).

A further data set deals with Staphylococcus aureus. Briefly: In vitro inhibitory activity against Staphylococcus aureus X1.1. The format is functional. The method in brief: as §1
On to `COC(=O)C1=C(C(=O)O)N2C(=O)[C@@H](NC(=O)Cc3cccs3)[C@H]2SC1`, for which the MIC is 0.5 µg/mL (≈ 1.31 µM).

On to `CO/N=C(\C(=O)N[C@@H]1C(=O)N2C(C(=O)O)=CCC[C@H]12)c1csc(N)n1`, for which the MIC was 16 µg/mL (≈ 43.8 µM).

In the case of `CO/N=C(\C(=O)N[C@@H]1C(=O)N2C(C(=O)[O-])=C(C[n+]3ccccc3)CS[C@H]12)c1csc(N)n1`, the MIC worked out at 1 µg/mL (≈ 2.11 µM).

In turn, `N[C@@H](C(=O)N[C@@H]1C(=O)N2C(C(=O)O)=C(Cl)CS[C@H]12)c1ccccc1` [CEFACLOR ANHYDROUS] gave an MIC of 1 µg/mL (≈ 2.72 µM).

Regarding `COCC1=C(C(=O)O)N2C(=O)[C@@H](NC(=O)COc3ccccc3)[C@H]2SC1`, the MIC was determined as 0.25 µg/mL (≈ 0.661 µM).

For another data set, the system named is Providencia rettgeri. The data set is described as follows: In vitro inhibitory activity against Proteus rettgeri C24. The format is functional. The method in brief: as §1
As for `COC(=O)C1=C(C(=O)O)N2C(=O)[C@@H](NC(=O)Cc3cccs3)[C@H]2SC1`, the MIC was found to be 128 µg/mL (≈ 335 µM).

In turn, `CO/N=C(\C(=O)N[C@@H]1C(=O)N2C(C(=O)O)=CCC[C@H]12)c1csc(N)n1` returned an MIC of 0.008 µg/mL (≈ 0.0219 µM).

Compound `CO/N=C(\C(=O)N[C@@H]1C(=O)N2C(C(=O)[O-])=C(C[n+]3ccccc3)CS[C@H]12)c1csc(N)n1` registered an MIC of 0.03 µg/mL (≈ 0.0632 µM).

On to `N[C@@H](C(=O)N[C@@H]1C(=O)N2C(C(=O)O)=C(Cl)CS[C@H]12)c1ccccc1` [CEFACLOR ANHYDROUS], for which the MIC amounted to 128 µg/mL (≈ 348 µM).

With `COCC1=C(C(=O)O)N2C(=O)[C@@H](NC(=O)COc3ccccc3)[C@H]2SC1`, the MIC worked out at 128 µg/mL (≈ 338 µM).

The test system of the next data set is Klebsiella pneumoniae. The data set is described as follows: In vitro inhibitory activity against Klebsiella X26. Format: functional. Summed up:
as §1
In turn, `COC(=O)C1=C(C(=O)O)N2C(=O)[C@@H](NC(=O)Cc3cccs3)[C@H]2SC1` had an MIC of 2 µg/mL (≈ 5.23 µM).

Turning to `CO/N=C(\C(=O)N[C@@H]1C(=O)N2C(C(=O)O)=CCC[C@H]12)c1csc(N)n1`, the MIC was 0.008 µg/mL (≈ 0.0219 µM).

The compound `CO/N=C(\C(=O)N[C@@H]1C(=O)N2C(C(=O)[O-])=C(C[n+]3ccccc3)CS[C@H]12)c1csc(N)n1` had an MIC of 0.03 µg/mL (≈ 0.0632 µM).

Consider `N[C@@H](C(=O)N[C@@H]1C(=O)N2C(C(=O)O)=C(Cl)CS[C@H]12)c1ccccc1` [CEFACLOR ANHYDROUS], for which the MIC came out at 0.25 µg/mL (≈ 0.68 µM).

Take `COCC1=C(C(=O)O)N2C(=O)[C@@H](NC(=O)COc3ccccc3)[C@H]2SC1`: the MIC is 32 µg/mL (≈ 84.6 µM).

In the next data set the test system is Haemophilus influenzae. Briefly: In vitro inhibitory activity against Haemophilus influenza C.L. Format: functional. Summed up:
as §1
Turning to `COC(=O)C1=C(C(=O)O)N2C(=O)[C@@H](NC(=O)Cc3cccs3)[C@H]2SC1`, the MIC came to 2 µg/mL (≈ 5.23 µM).

Take `CO/N=C(\C(=O)N[C@@H]1C(=O)N2C(C(=O)O)=CCC[C@H]12)c1csc(N)n1`: the MIC was 0.008 µg/mL (≈ 0.0219 µM).

As to `CO/N=C(\C(=O)N[C@@H]1C(=O)N2C(C(=O)[O-])=C(C[n+]3ccccc3)CS[C@H]12)c1csc(N)n1`, the MIC stood at 0.06 µg/mL (≈ 0.126 µM).

In turn, `N[C@@H](C(=O)N[C@@H]1C(=O)N2C(C(=O)O)=C(Cl)CS[C@H]12)c1ccccc1` [CEFACLOR ANHYDROUS] displayed an MIC of 1 µg/mL (≈ 2.72 µM).

Consider `COCC1=C(C(=O)O)N2C(=O)[C@@H](NC(=O)COc3ccccc3)[C@H]2SC1`, for which the MIC is 2 µg/mL (≈ 5.29 µM).

The half-life is the time needed for the level to fall by half in the phase considered. Read a low half-life as fast loss.
